# Screening results as filed in PubChem.
# Arrestin-AP2 inh – inhibitors of human beta-arrestin and AP2 interaction. FITC-arrestin peptide / GST-AP2 beads, flow cytometry; AP2 beta2 appendage carries R879A mutation. inhibition, % at 10 µM. 340,000 compounds, 0.31% hits. AID 504490;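 active = inhibition above a set limit, near 3 SD of compounds lacking own fluorescence, cut at about 54% in these data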;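 note: plate controls were DMSO wells for no effect and 5 µM unlabelled arrestin peptide for full effect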
#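 Measured by: flow cytometry, FL1 (488/535 nm); Material: AP2 appendage R879A on GSH beads; Evaluation: percent response; Timing: pre-incubation 12 min, peptide binding 1 h, room temperature; Also added: 50 nM FITC-arrestin peptide; Medium: PBS with 0.05% Tween 20 and 0.1% BSA.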
# OPRM1-OPRD1 inv – inverse agonists of human mu-delta opioid receptor heterodimerization; cell-based MOR-DOR heterodimer luminescence, inverse agonism; inhibition, % at 9.3 µM; 340,000 compounds, 0.21% hits; in the data active = inhibition above about 22%, passing the limit was not always enough;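 note: 0% = cells with DMSO and 100% = wells without cells with DMSO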
# HTR5A inv ctr – inverse agonist of human HTR5A in OPRM1-OPRD1 counter-screen; P47898; HTR5A cell line, luminescence, inverse agonism; inhibition, % at 9.3 µM; 340,000 compounds, 0.083% hits; in the data active = inhibition mostly above about 23%, no sharp cut-off; inactive = mostly below about 18%;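 note: 0% = cells with DMSO and 100% = no-cell wells with DMSO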
# HTR5A ag – counter-screen for OPRM1-OPRD1 agonists: human HTR5A agonism. 340,000 compounds, 0.61% hits. HTR5A agonist assay, luminescence, cell-based. activation, % at 9.3 µM. P47898; in the data active = activation mostly above about 9.5%, no sharp cut-off; inactive = mostly below about 7.6%;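 note: 0% = cells with vehicle only and 100% = reference agonist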
# MOR-DOR ag-1 – OPRM1-OPRD1 heterodimerization agonism; cells, luminescence; P35372+P41143; activation, % at 9.3 µM; 340,000 compounds, 0.3% hits;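 note: 0% = vehicle-treated cells and 100% = reference agonist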
# DAGLB inh – diacylglycerol lipase beta (human) inhibition. 340,000 compounds, 0.059% hits. HEK293T DAGLB membrane lysate, EnzChek fluorogenic substrate. inhibition, % at 5.17 µM; in the data active = inhibition above about 34%;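 note: 0% = enzyme with vehicle and 100% = wells lacking enzyme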
# MOR-DOR ag-2 – promotes OPRM1-OPRD1 heterodimerization in HTR5A counter-screen; shares compounds with HTR5A ag; U2OS counter-screen cells, complementation luminescence, 3 h; activation, % at 9.3 µM; 800 compounds, 13% hits; AID 504913
# HTR5A ag conf – HTR5A (human) agonism, confirmation | shares compounds with HTR5A ag | HTR5A agonist cell assay, luminescence | activation, % at 9.3 µM | 800 compounds, 17% hits | AID 504915; in the data active = activation above about 17%;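 note: 0% = cells with vehicle only and 100% = full reference agonist response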
# * = called active by the depositor; . = no result given. In the library only some 1.4% were active in any assay of this set; here they are far more common. Cut-off read from the data, not from the text of the source, unless noted: active = activation above about 18%; inactive = the rest.
SMILES,Arrestin-AP2 inh,OPRM1-OPRD1 inv,HTR5A inv ctr,HTR5A ag,MOR-DOR ag-1,DAGLB inh,MOR-DOR ag-2,HTR5A ag conf
COC(=O)N1CCc2c(sc(NC(=O)C3COc4ccccc4O3)c2C(N)=O)C1 (stereo unspecified),20,2,-169,61*,0,2,3,43*
CN(C)S(=O)(=O)Nc1ccc(Cc2ccncc2)cc1,.,.,.,.,.,-3,.,.
CCN1C(=O)/C(=C\N2CCCc3ccccc32)SC1=S,-3,10,9,-7,-2,-2,.,.
COc1cc(NC(=O)COc2ccccc2[N+](=O)[O-])ccc1NC(=O)c1cccs1,15,-50,-42,16*,9,6,7,9
CC(C)(C)c1ccc(S(=O)(=O)CCc2ccccn2)cc1,6,12,-67,24*,-2,-1,1,4
O=C(c1ccc(-c2cccc(C(F)(F)F)c2)o1)N1CCCCCCC1,-2,-14,-10,4,3,-7,.,.
CCOc1ccc(NC(=O)OCCN2CCN(CCc3ccccc3)C(C)C2)cc1 (stereo unspecified),42,0,8,-2,0,1,.,.
CN(C)C(CNc1ncnc2sccc12)c1ccccc1 (stereo unspecified),16,-76,-3,1,13,1,.,.
Cc1cc(C)c(OCCCCNCc2ccccc2)c(Cl)c1,-9,-28,-46,19*,6,-3,12,1
O=C(c1ccc(Cn2c(=S)[nH]c3ccccc3c2=O)cc1)N1CCN(c2ccccn2)CC1,-12,-15,-43,16*,3,5,0,-3
Cc1ccc(C)c(S(=O)(=O)NCc2ccncc2)c1,-3,3,0,15*,-1,0,4,2
O=C(COC(=O)CCC(=O)c1cccs1)Nc1cccc(F)c1,1,1,-43,18*,0,-1,1,6
CCO[C@@H]1OC(C(=O)NCc2ccccc2)=C[C@H](c2ccc3c(c2)OCO3)[C@H]1CCCO,-5,8,-26,-1,-2,0,.,.
COc1ccc(OCC(=O)Nc2cccc(OC)c2)cc1,21,14,-20,5,-3,-14,.,.
CCSC1=NCCN1C(=O)c1ccc(S(=O)(=O)N(C)C)cc1,-5,-4,5,-2,1,0,.,.
Cc1ccc(C(=O)c2coc3c2C(=O)C(=O)c2ccccc2-3)cc1,-13,-73,-33,19*,13,8,7,7
CCCCC1(Br)C(=O)N(c2ccccc2)N(c2ccccc2)C1=O,-14,23,-42,16*,-6,-5,1,0
Cc1c(N=C/C=C2\N(C)c3ccccc3C2(C)C)c(=O)n(-c2ccccc2)n1C,29,10,-125,48*,-2,-2,2,32*
O=C1[C@H]2[C@@H](c3ccccc3)N[C@]3(CCCN(CC4CCCCC4)C3=O)[C@H]2C(=O)N1Cc1ccccc1,.,.,.,.,.,-5,.,.
COc1cccc(N2CCN(C(=O)CCCCCn3c(=S)[nH]c4cc5c(cc4c3=O)OCO5)CC2)c1,0,-40,-79,21*,8,-1,6,21*
Cc1ccc2[nH]c(C)c(/C=N/Nc3nc4ccccc4s3)c2c1,2,-32,-55,20*,7,6,2,3
CC(C)Oc1ccccc1/C=N/Nc1ccccc1[N+](=O)[O-],3,-6,32,0,1,26,.,.
CCOC(=O)c1c(CSC(=N)N)n(-c2ccc(C)cc2)c2cc(Br)c(OC(C)=O)cc12,14,-93,-98,17*,16,-6,14,8
Cc1ccc2c(c1)C(=O)C(=O)N2CCCOc1ccccc1C,8,19,-13,4,-4,-3,.,.
COC(=O)CCCC1=CC2=C(c3ccccc3)C(=O)C(C)(OC(=O)C3CCCC3)C(=O)C2=CN1CCc1c[nH]c2ccccc12 (stereo unspecified),26,-6,-12,15*,1,5,2,8
